Experimental data reported in ChEMBL document CHEMBL5620363, “HIV-1 protease inhibitors with a P1 phosphonate modification maintain potency against drug-resistant variants by increased interactions with flap residues” (Eur J Med Chem, 2023).

Key:
[1] = test system: Human immunodeficiency virus 1; experiment: (§1) Antiviral activity against wild-type HIV-1 NL4-3 infected in human TZM-bl cells using virus particles harvested from 24 hrs drug-treated human CEM cells infected with virus assessed as reduction in viral infection measured after 48 hrs in TZM-bl cells by Firefly luciferase based assay; type: functional, organism-based; conditions: Human immunodeficiency virus 1, NL4-3, TZM-bl
How it was run: (§2)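 Virus stocks grown by infecting 3 × 10^6 CEM cells with virus at 37 °C for 2–3 h, then RPMI with medium changes every 48 h until CPE. Infected CEM cells plated onto five-fold serial inhibitor dilutions in RPMI (top 100 μM).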

[2] = test system: Human immunodeficiency virus 1; experiment: as §1, with “drug-resistant” for “wild-type”, “harboring Gag mutation/protease I13V/G16E/V32I/L33F/K45I/M46I/A71V/L76V/V82F/I84V mutant” for “NL4-3”; type: functional, organism-based; conditions: Human immunodeficiency virus 1, TZM-bl; how it was run: as §2
[3] = test system: Human immunodeficiency virus 1; experiment: as §1, with “drug-resistant” for “wild-type”, “harboring RT mutation/protease I13V/G16E/V32I/L33F/K45I/M46I/A71V/L76V/V82F/I84V mutant” for “NL4-3”; type: functional, organism-based; conditions: Human immunodeficiency virus 1, TZM-bl; how it was run: as §2
[4] = test system: Human immunodeficiency virus 1; experiment: as §1, with “drug-resistant” for “wild-type”, “harboring protease L10F/L33F/M46I/I47V/I50V/F53L/L63P/A71V/L76S/V82I/I85V/L89I mutant” for “NL4-3”; type: functional, organism-based; conditions: Human immunodeficiency virus 1, TZM-bl
[5] = test system: Human immunodeficiency virus 1; experiment: as §1, with “drug-resistant” for “wild-type”, “harboring protease L10F/V11I/I13V/V32I/L33F/K43T/M46L/I54L/A71V/V82I/I84V/L89M/T91S/Q92R mutant” for “NL4-3”; type: functional, organism-based; conditions: Human immunodeficiency virus 1, TZM-bl; how it was run: as §2
[6] = test system: Human immunodeficiency virus 1; experiment: as §1, with “drug-resistant” for “wild-type”, “harboring protease L10F/I15V/M46I/I47V/I50V/F53L/A71V/V82I/I84V/L89T mutant” for “NL4-3”; type: functional, organism-based; conditions: Human immunodeficiency virus 1, TZM-bl; how it was run: as §2
[7] = test system: Human immunodeficiency virus 1; experiment: as §1, with “drug-resistant” for “wild-type”, “harboring protease L10F/I13V/L33F/K45R/M46I/I47V/I50V/F53L/I54L/I66F/A71V/T74A/L76S/V82I mutant” for “NL4-3”; type: functional, organism-based; conditions: Human immunodeficiency virus 1, TZM-bl; how it was run: as §2
[8] = test system: Human immunodeficiency virus 1; experiment: Antiviral activity against DRV-resistant HIV-1 infected in human TZM-bl cells using virus particles harvested from 24 hrs drug-treated human CEM cells infected with virus assessed as reduction in viral infection measured after 48 hrs in TZM-bl cells by Firefly luciferase based assay; type: functional, organism-based; conditions: Human immunodeficiency virus 1, TZM-bl; how it was run: as §2
[9] = test system: Human immunodeficiency virus 1; experiment: Selectivity ratio of EC50 for drug-resistant HIV-1 harboring Gag mutation/protease I13V/G16E/V32I/L33F/K45I/M46I/A71V/L76V/V82F/I84V mutant infected in human TZM-bl cells to EC50 for wild-type HIV-1 NL4-3 infected in human TZM-bl cells; type: functional
[10] = test system: Human immunodeficiency virus 1; experiment: Selectivity ratio of EC50 for drug-resistant HIV-1 harboring RT mutation/protease I13V/G16E/V32I/L33F/K45I/M46I/A71V/L76V/V82F/I84V mutant infected in human TZM-bl cells to EC50 for wild-type HIV-1 NL4-3 infected in human TZM-bl cells; type: functional
[11] = test system: Human immunodeficiency virus 1; experiment: Selectivity ratio of EC50 for drug-resistant HIV-1 harboring protease L10F/L33F/M46I/I47V/I50V/F53L/L63P/A71V/L76S/V82I/I85V/L89I mutant infected in human TZM-bl cells to EC50 for wild-type HIV-1 NL4-3 infected in human TZM-bl cells; type: functional
[12] = test system: Human immunodeficiency virus 1; experiment: Selectivity ratio of EC50 for drug-resistant HIV-1 harboring protease L10F/V11I/I13V/V32I/L33F/K43T/M46L/I54L/A71V/V82I/I84V/L89M/T91S/Q92R mutant infected in human TZM-bl cells to EC50 for wild-type HIV-1 NL4-3 infected in human TZM-bl cells; type: functional
[13] = test system: Human immunodeficiency virus 1; experiment: Selectivity ratio of EC50 for drug-resistant HIV-1 harboring protease L10F/I15V/M46I/I47V/I50V/F53L/A71V/V82I/I84V/L89T mutant infected in human TZM-bl cells to EC50 for wild-type HIV-1 NL4-3 infected in human TZM-bl cells; type: functional
[14] = test system: Human immunodeficiency virus 1; experiment: Selectivity ratio of EC50 for drug-resistant HIV-1 harboring protease L10F/I13V/L33F/K45R/M46I/I47V/I50V/F53L/I54L/I66F/A71V/T74A/L76S/V82I mutant infected in human TZM-bl cells to EC50 for wild-type HIV-1 NL4-3 infected in human TZM-bl cells; type: functional
[15] = test system: Human immunodeficiency virus 1; experiment: Selectivity ratio of EC50 for DRV-resistant HIV-1 infected in human TZM-bl cells to EC50 for wild-type HIV-1 NL4-3 infected in human TZM-bl cells; type: functional

With `CCC(CC)CN(C[C@@H](O)[C@H](Cc1ccccc1)NC(=O)O[C@H]1CO[C@H]2OCC[C@H]21)S(=O)(=O)c1ccc(OC)cc1` the EC50 [1] was 3 nM, the EC50 [2] was 140 nM and the EC50 [3] was 250 nM. The EC50 [4] was 800 nM, the EC50 [5] was 5380 nM and the EC50 [6] was 21800 nM. For the same compound, the EC50 [7] was 16700 nM, the EC50 [8] was 1600 nM and the “Ratio EC50” value [9] was 47. The “Ratio EC50” value [10] was 83, the “Ratio EC50” value [11] was 267 and the “Ratio EC50” value [12] was 1793. The “Ratio EC50” value [13] was 7267, the “Ratio EC50” value [14] was 5567 and the “Ratio EC50” value [15] was 533.
